Results on 1 compound are retold here after ChEMBL document CHEMBL4130623, “Discovery of Highly Potent Pinanamine-Based Inhibitors against Amantadine- and Oseltamivir-Resistant Influenza A Viruses” (J Med Chem, 2018).

Data set [1] relates to Influenza A virus. In words: Antiviral activity against Influenza A virus (A/Guangzhou/GIRD/07/2009 (H1N1)) infected in MDCK cells assessed as reduction in virus-induced cytopathic effect after 48 hrs by microscopic analysis. In kind it is functional, organism-based. In short, it runs like this: (§1)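 MDCK monolayers (5×10^4 cells/well, grown 24 h) were rinsed twice, infected with 100 TCID50 virus for 2 h at 37 °C in 5% CO2, and the inoculum was removed. Two-fold serial compound dilutions in DMEM with 1.5 µg/mL trypsin were added and incubated 48 h at 34 °C. CPE percentage was scored by microscope and EC50 fitted by non-linear regression.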

In data set [2] the test system is Influenza A virus. Put plainly: Antiviral activity against Influenza A virus (A/WSN/33) by CCK-8 reagent based assay. In kind it is functional, organism-based. Particulars: A/WSN/1933(H1N1).
Data set [3] deals with Influenza A virus. In words: Antiviral activity against Influenza A virus (A/HK/68) by CCK-8 reagent based assay. In kind it is functional, organism-based.
Data set [4] can be described thus: Cytotoxicity against MDCK cells assessed as change in cell morphology after 48 hrs by microscopic analysis. It is filed as cell-based, Canis lupus familiaris. The conditions noted are these: dog. In short, it runs like this: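 MDCK monolayers (5×10^4 cells/well, 24 h) were rinsed twice with PBS and exposed to two-fold serial compound dilutions in DMEM for 48 h. Wells were examined by microscope. The concentration giving minimal change in cell morphology was taken as the minimum cytotoxic concentration (MCC).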

Data set [5] deals with Influenza A virus. In words: Antiviral activity against Influenza A virus (A/WSN/33 (H1N1)) infected in MDCK cells assessed as reduction in virus-induced cytopathic effect after 48 hrs by microscopic analysis. In kind it is functional, organism-based. The conditions noted are these: A/WSN/1933(H1N1). In short, it runs like this:
as §1

In data set [6] the test system is Influenza A virus. In words: Antiviral activity against Influenza A virus (A/PR/8/34 (H1N1)) infected in MDCK cells assessed as reduction in virus-induced cytopathic effect after 48 hrs by microscopic analysis. The conditions noted are these: A/Puerto Rico/8/1934(H1N1). It is filed as functional, organism-based. Put shortly:
as §1

Data set [7] deals with Influenza A virus. In words: Antiviral activity against Influenza A virus (A/HK/68(H3N2)) infected in MDCK cells assessed as reduction in virus-induced cytopathic effect after 48 hrs by microscopic analysis. It is filed as functional, organism-based. In short, it runs like this: as §1
For data set [8], the system named is H3N2 subtype. Put plainly: Antiviral activity against Influenza A virus (A/Aichi/2/68 (H3N2)) infected in MDCK cells assessed as reduction in virus-induced cytopathic effect after 48 hrs by microscopic analysis. In kind it is functional, organism-based. The conditions noted are these: A/Aichi/2/1968(H3N2). Put shortly: as §1
Data set [9] relates to Influenza A virus. In words: Antiviral activity against Influenza A virus (A/duck/Guangdong/1/1996 (H7N3)) infected in MDCK cells assessed as reduction in virus-induced cytopathic effect after 48 hrs by microscopic analysis. It is filed as functional, organism-based. In short, it runs like this: as §1
Data set [10] relates to Influenza A virus. In words: Antiviral activity against Influenza A virus (A/duck/HK/Y280/97 (H9N2)) infected in MDCK cells assessed as reduction in virus-induced cytopathic effect after 48 hrs by microscopic analysis. In kind it is functional, organism-based. Put shortly: as §1
Data set [11] concerns Influenza A virus. Put plainly: Antiviral activity against Influenza A virus (A/California/07/2009(H1N1)) infected in human A549 cells assessed as reduction in plaque area after 3 days post infection by crystal violet-staining based assay. Particulars: A549, 72 h. In kind it is functional, organism-based. In short, it runs like this:
(§2)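 A549 monolayers were infected at 0.01 MOI for 1 h at 37 °C, then washed twice with PBS. Cells were overlaid with 1% agar DMEM containing compound, 2 µg/mL trypsin and 0.3% BSA. Two to three days post-infection, monolayers were fixed and stained with 0.1% crystal violet.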

Data set [12] has as its system Influenza A virus. In words: Antiviral activity against Influenza A virus (A/Texas/04/2009(H1N1)) infected in human A549 cells assessed as reduction in plaque area after 3 days post infection by crystal violet-staining based assay. The conditions noted are these: A549, 72 h. It is filed as functional, organism-based. In short, it runs like this: as §2
The subject of data set [13] is Influenza A virus. Put plainly: Antiviral activity against Influenza A virus (A/PR/8/34 (H1N1)) infected in MDCK cells assessed as inhibition of virus yield dosed at -1 to 2 hrs post infection and measured after 24 hrs. The conditions noted are these: A/Puerto Rico/8/1934(H1N1). It is filed as functional, organism-based. In short, it runs like this: (§3)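 Confluent MDCK cells were infected with 100 TCID50 virus and adsorbed 1 h at 4 °C (adsorption defined as -1 h), then washed. Compound at 10 µM was present only during the stated interval, then washed out with PBS. Cells were kept in medium with 1.5 µg/mL TPCK-trypsin at 37 °C. After 24 h, plates were freeze-thawed and supernatant yield was titrated by TCID50.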

Data set [14] has as its target Hemagglutinin (Influenza A virus (A/Puerto Rico/8/1934(H1N1))) (UniProt P03452). In words: Inhibition of Influenza A virus A/PR/8/34 HA1 domain assessed as reduction in virus-induced aggregation of chicken erythrocytes at 0.75 to 1500 uM incubated for 1 hr with virus followed by transfer of compound-virus preparation to chicken erythrocytes solution measured after 40 mins. Put shortly: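 Two-fold serial compound dilutions in PBS were mixed with an equal volume of virus and incubated 1 h. The mixture was added to an equal volume of fresh 0.5% chicken red blood cells in Alsever's solution. After 40 min at room temperature, erythrocyte aggregation was read visually.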

Data set [15] shares this target. Put plainly: Inhibition of Influenza A virus A/PR/8/34 HA2-mediated hemolysis preincubated with virus for 30 mins followed by chicken red blood cells addition measured after 30 mins by spectrophotometric analysis. Put shortly: (§4)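 Virus (100 µL) was incubated with two-fold serial compound dilutions in PBS for 30 min at 37 °C. An equal volume of chicken red blood cells in citric acid-sodium citrate (pH 5.0) was added and incubated 30 min at 37 °C, then centrifuged at 400 × g. Supernatant absorbance was read at 540 nm, with mock-infected background subtracted. IC50 is the concentration giving 50% hemolysis inhibition. Two independent experiments were run.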

Data set [16] concerns the target Hemagglutinin (Influenza A virus (strain A/Aichi/2/1968 H3N2)) (UniProt P03437). In words: (§5) Inhibition of Influenza A virus A/Aichi/2/68 (H3N2) HA2-mediated hemolysis preincubated with virus for 30 mins followed by chicken red blood cells addition measured after 30 mins by spectrophotometric analysis. The conditions noted are these: Influenza A virus (A/Aichi/2/1968(H3N2)). Put shortly: as §4

In data set [17] the target is Hemagglutinin (Influenza A virus (strain A/Aichi/2/1968 H3N2), UniProt P03437). The data set is described as §5. Also noted: species or system Influenza A virus (A/Aichi/2/1968(H3N2)). Put shortly:
as §4

The subject of data set [18] is Influenza A virus. In words: Antiviral activity against Influenza A virus (A/PR/8/34 (H1N1)) infected in MDCK cells assessed as inhibition of virus yield dosed at 0 to 2 hrs post infection and measured after 24 hrs. In kind it is functional, organism-based. Particulars: A/Puerto Rico/8/1934(H1N1). Put shortly:
as §3

SMILES strings stand for the structures. Active and inactive are the calls of the source.

Sequence of Hemagglutinin (Influenza A virus (A/Puerto Rico/8/1934(H1N1))) (P03452 whole entry, the tested form may be a part): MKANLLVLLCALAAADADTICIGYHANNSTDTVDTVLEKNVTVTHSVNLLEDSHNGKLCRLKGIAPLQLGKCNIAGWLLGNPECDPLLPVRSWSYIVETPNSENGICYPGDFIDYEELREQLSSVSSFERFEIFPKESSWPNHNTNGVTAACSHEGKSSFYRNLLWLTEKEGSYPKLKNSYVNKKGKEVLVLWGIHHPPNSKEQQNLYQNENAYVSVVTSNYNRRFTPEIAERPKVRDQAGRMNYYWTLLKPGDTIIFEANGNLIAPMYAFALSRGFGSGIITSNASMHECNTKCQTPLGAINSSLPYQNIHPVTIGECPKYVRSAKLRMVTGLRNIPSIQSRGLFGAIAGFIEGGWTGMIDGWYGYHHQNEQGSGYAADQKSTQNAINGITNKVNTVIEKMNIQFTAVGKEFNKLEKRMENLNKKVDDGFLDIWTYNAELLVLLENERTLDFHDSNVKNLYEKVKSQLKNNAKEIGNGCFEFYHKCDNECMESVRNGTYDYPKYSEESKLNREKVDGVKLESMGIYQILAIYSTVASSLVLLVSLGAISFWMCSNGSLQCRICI

As for `C[C@@H]1C2CC(C[C@H]1NCc1sccc1C1CC1)C2(C)C` (single isomer, unassigned), the 50% effective concentration (EC50) in data set [1] amounted to 0.3 µM; in data set [5], 1.48 µM; in data set [6] it was 2.23 µM; in [7], 5.38 µM; in [8], 4.55 µM; in data set [9], 4.58 µM. The EC50 is 6.79 µM in data set [10], 0.34 µM in data set [11] and 0.1 µM in data set [12]. The outcome in data set [2] and in data set [3] was Active. Besides, the MCC at 48 h in [4] was determined as 25 µM. The inhibition result in data set [13] and in data set [18] was “Active” in each case. Further, the inhibition result in [14] is “inactive”. Besides, the inhibition entry in data set [15] and in data set [16] was “Dose-dependent effect” each time. The same compound registered an IC50 in data set [17] of 1.23 µM.
